First the molecules themselves.
B1: tRNA (parent)
chain: GUUCCGUUGGCGUAAUGGUAACGCGUCUCCCUCCUAAGGAGAAGACUGCGGGUUCGAGUCCCGUACGGAACG

Fewer inactive variants are shown than the library holds.

In the series the parent is B1. In words: yeast fitness relative to wild type (ratio to wild type); higher = fitter; tRNA-Arg(CCU), competitive growth, 37 C, YPD. The method, boiled down:
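The tRNA-Arg(CCU) gene variants were made by chemical synthesis with a 3% per-site mutation rate at 69 sites and inserted at the native genomic locus of Saccharomyces cerevisiae. After pooling, the strains were competed in YPD at 37°C for 24 hours in six parallel replicates. Gene amplicons from the start population and each end population were read by 100-nucleotide paired-end sequencing, and Darwinian fitness relative to wild type was taken from genotype frequency changes. Genotypes needed ≥ 100 starting reads, and estimates < 0.5 were set to 0.5.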
As to C29U C33G G52A G58C A70G, the yeast fitness was ≤ 0.5.

As for C29U A45C G63A, the yeast fitness worked out at 0.578.

On to C29U A43C G63A, for which the yeast fitness was found to be 0.699. C29U G58A A69U: the yeast fitness stood at 0.754.

C29G G50A A57U A70U: the yeast fitness was ≤ 0.5. As for C29G C34U G52A C60U, the figure is 0.548. In the case of C29G A37C A42U A57G G67A, the yeast fitness is ≤ 0.5. For the variant C29U C31U, the yeast fitness amounted to 0.846. Consider C29A C33U G67A, for which the yeast fitness is ≤ 0.5. As for C29G U32C C61G C66G, the yeast fitness is ≤ 0.5. As for C29A G50C U64C, the figure is ≤ 0.5; as for C29U C34U G41A G67A A70U, ≤ 0.5. Turning to C29G C46U G56A, the yeast fitness was ≤ 0.5.

As to C29U G41A A45C G67U, the yeast fitness is ≤ 0.5. The same measure for C29G C49U G63A: 0.513; for C29G C31A G44C A65C: ≤ 0.5; for C29G A57C C66G: ≤ 0.5. The same measure for C29U A40U G56C: 0.552; for C29G A36U C49U C60U: ≤ 0.5.

For C29G C49U G58C, the yeast fitness stood at 0.558. The same measure for C29G C33G: 0.59; for C29G C33A: 0.641; for C29U A65U: 0.754. Turning to C29G A69G, the yeast fitness is ≤ 0.5.

C29U C30A A37U A57C: the yeast fitness was ≤ 0.5. For the variant C29U C66A, the yeast fitness was found to be 0.591.

Regarding C29U C66U, the yeast fitness came out at 0.796. Regarding C29A G50A, the yeast fitness was 0.678. As for C29G A37U C46U, the figure is ≤ 0.5; as for C29A C66A G68C, ≤ 0.5; as for C29A G48A C66U, ≤ 0.5.

On to C29U C30A A65U, for which the yeast fitness was ≤ 0.5. C29G G44A: the yeast fitness is 0.593. The same measure for C29U C30U G63A: 0.514. Turning to C29A A45C C46U G51A G56A, the yeast fitness is ≤ 0.5. C29G C49G G63C: the yeast fitness was ≤ 0.5.

On to C29U A43C, for which the yeast fitness was 0.948. Regarding C29U A43U, the yeast fitness came out at 1.04. The same measure for C29A U35C A45C C49U: ≤ 0.5; for C29G C46G G48C: 0.533; for C29G C31G C46G C55U A65U: 0.627. As to C29U G38C U64C, the yeast fitness is ≤ 0.5. As for C29G G51A A69U, the figure is ≤ 0.5; as for C29A C49G C55U, ≤ 0.5. For C29G G39C U47A, the yeast fitness was determined as 0.978. The same measure for C29G U32C A36G: 0.597; for C29U C31G G38A G51A G58C: ≤ 0.5; for C29U C30U A43U A65U: 0.588. For C29U G38C C55U G67C, the yeast fitness is ≤ 0.5. As for C29G G41C A65U, the figure is ≤ 0.5. With C29G A37C C60A A70G, the yeast fitness is ≤ 0.5. As for C29G A43G U64C, the yeast fitness is ≤ 0.5. With C29G G41A C61U, the yeast fitness was 0.531. Regarding C29A C49U, the yeast fitness stood at 0.627. The same measure for C29G C46U C66U: 0.606; for C29A C46U: 0.724.

For the variant C29U C55U A65G, the yeast fitness is ≤ 0.5.

C29A U47C: the yeast fitness was determined as 0.713. As for C29A A69U, the yeast fitness was 0.756. The same measure for C29A A69C: 0.679; for C29U C62A C66U: ≤ 0.5; for C29U A37G G48C G67C: ≤ 0.5. The same measure for C29U C33A G38C: 0.638; for C29U C33A G38A: ≤ 0.5; for C29A G41A A43C A69C: ≤ 0.5. Take C29A A57G U64A: the yeast fitness is ≤ 0.5.

Turning to C29U C49A G67C, the yeast fitness was ≤ 0.5. The same measure for C29U C33U A42C: 0.774; for C29U G38C A45U U59C: 0.592; for C29G A45G G52C A57U: ≤ 0.5. Consider C29G C49A, for which the yeast fitness turned out to be 0.664. As to C29U C33G G44C U64C, the yeast fitness was ≤ 0.5. The same measure for C29U C46G G51A: 0.543; for C29G C62U G68A: 0.542. As for C29A C30U C33G C46U, the figure is ≤ 0.5; as for C29A C55U G63C U64C, ≤ 0.5. As for C29G C30A C49U, the figure is ≤ 0.5; as for C29U C31U U54G G68C, ≤ 0.5; as for C29U C31U U54G G68A, ≤ 0.5.

With C29U C33G A69U, the yeast fitness was ≤ 0.5. The same measure for C29U A45U A65C: 0.544; for C29U A43G C66U: 0.598; for C29U G38C A43U C55U: 0.516. As for C29U C31U G41C, the figure is ≤ 0.5; as for C29U A36U A57G G58A, ≤ 0.5.

C29U G48A G56C C61U: the yeast fitness was ≤ 0.5.

Take C29G C46U: the yeast fitness came out at 0.611. The same measure for C29G G41A: 0.723. As for C29G C30U G58A, the figure is 0.608; as for C29A C30U G48A G50A, ≤ 0.5. As for C29G C31A A43C G67A, the figure is ≤ 0.5; as for C29G U32A C62A, 0.608. For the variant C29G A36G A65C, the yeast fitness is ≤ 0.5. C29G A37G A70G: the yeast fitness stood at 0.562. As for C29U A42U A43U C55G C62G, the yeast fitness was ≤ 0.5. Consider C29G A45G, for which the yeast fitness was 0.609. Turning to C29U C34U G48C G52A, the yeast fitness was ≤ 0.5. The same measure for C29A C46A C55A A57G: ≤ 0.5; for C29A A45C G48C C49G: ≤ 0.5.

Consider C29U G63A A70U, for which the yeast fitness is 0.6.

Regarding C29U C61U G63C, the yeast fitness is ≤ 0.5. Regarding C29G C33U G68A, the yeast fitness is ≤ 0.5. As for C29A U32C A42U A69U, the figure is ≤ 0.5; as for C29G G48A G67C, ≤ 0.5; as for C29G G58C, 0.642. With C29G G68C, the yeast fitness turned out to be 0.595. The same measure for C29A G58C G67A: 0.589; for C29A C30A G67U: 0.667; for C29G U35A U64C: ≤ 0.5. As for C29A C33U U47A A57U, the figure is ≤ 0.5; as for C29G C33U G50A A70C, ≤ 0.5; as for C29U A45C U54A C55A, ≤ 0.5.

For C29U A40G C60G, the yeast fitness was ≤ 0.5.

As to C29U C30A U59G, the yeast fitness was ≤ 0.5. Turning to C29G A40U G67C, the yeast fitness was found to be 0.517. Regarding C29U C31U G41C A65G, the yeast fitness turned out to be 0.609. In the case of C29A A65U, the yeast fitness amounted to 0.626. As for C29A A65G, the figure is 0.667; as for C29G G39C, 0.852; as for C29A U35A G56A G63A, 0.525. As for C29U C49U, the figure is 0.836; as for C29G C34U U59C, 0.631.

For the variant C29G G44A G58C, the yeast fitness was ≤ 0.5.

Consider C29U C33A G38A G58C A65U, for which the yeast fitness was ≤ 0.5. Turning to C29U A45C U53C C55U G56C C61A C66U, the yeast fitness was ≤ 0.5. As for C29G A36G C55U, the figure is ≤ 0.5; as for C29A U47C G50C A57C, 0.582; as for C29U G38A, 0.733. The same measure for C29U G38C: 0.545. Regarding C29U C34A, the yeast fitness stood at 0.761. Turning to C29U A69C, the yeast fitness is 0.939. As for C29U C31A A40C G52A C61A, the figure is ≤ 0.5; as for C29G C49G A57G, 0.6. For C29G U35G A42G C61U, the yeast fitness was ≤ 0.5. For the variant C29G C60A G67A, the yeast fitness was ≤ 0.5. Regarding C29G A37U, the yeast fitness came to 0.566. For the variant C29U G41C G56A C60G C62G, the yeast fitness was ≤ 0.5. As for C29U C33U A40G U47A, the figure is ≤ 0.5; as for C29G A37G G51A C55A, ≤ 0.5.

Take C29G C34G C60G: the yeast fitness came to 0.562. With C29G G41A A57G, the yeast fitness was ≤ 0.5.

Turning to C29U C34G A65G, the yeast fitness was 0.668. Consider C29U G51C G67A, for which the yeast fitness is ≤ 0.5.

Take C29A C30U: the yeast fitness turned out to be 0.689. Turning to C29G C31A C55U A70U, the yeast fitness was ≤ 0.5. With C29U C33G G52A G58C, the yeast fitness is 0.596.

In the case of C29G A37C G63A A65G, the yeast fitness was ≤ 0.5. For C29A U35A, the yeast fitness came out at 0.672. With C29A U35G, the yeast fitness was ≤ 0.5. As for C29G C34U A42G, the figure is ≤ 0.5; as for C29U A57G C60G U64C, 0.609. The same measure for C29U C33A: 0.7. On to C29U C33G, for which the yeast fitness is 0.689.

As to C29U C61U, the yeast fitness was determined as 0.706.

As to C29G A40C A57C, the yeast fitness amounted to 0.551. On to C29G A37U U59C C66G, for which the yeast fitness came to 0.687. Regarding C29G C30U, the yeast fitness is 0.632. On to C29G A40U G44A, for which the yeast fitness was ≤ 0.5. The same measure for C29G A65G: 0.713; for C29G A65C: 0.564; for C29G: 0.686. The same measure for C29U: 0.989; for C29U C31A G44A: 0.885; for C29G G50C C66A: 0.518. For C29G C46U A57G C61U, the yeast fitness is ≤ 0.5. Take C29G C46A G68A: the yeast fitness was ≤ 0.5. As for C29A U35C A45U C60G G63C, the figure is 0.538.

For the origin of these results see the RNAGym collection of RNA variant scans (doi:10.1126/science.aae0568).
